Reference: ChEMBL document CHEMBL2331221, “Potent elastase inhibitors from cyanobacteria: structural basis and mechanisms mediating cytoprotective and anti-inflammatory effects in bronchial epithelial cells” (J Med Chem, 2013)
Activity calls are given as the source filed them. The calls are words filed in the database; no cut-off is given here.

Tests used:
[1] = target: Plasma kallikrein (Homo sapiens) (UniProt P03952); assay: Inhibition of Plasma Kallikrein (unknown origin) using Z-FR-AMC substrate assessed as residual activity at 10 uM incubated for 15 mins prior to substrate addition measured for 2 hrs
In short: (§1)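 Protease panel screen: enzyme and inhibitor preincubated 15 min in reaction buffer, then substrate added; reaction followed for 2 h and the initial linear part of the progress curve used for activity. Enzyme, substrate, buffer and detection details are given only in a supporting table.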

[2] = target: Kallikrein-13 (Homo sapiens) (UniProt Q9UKR3); assay: Inhibition of Kallikrein-13 (unknown origin) using VPR-AMC substrate assessed as residual activity at 10 uM incubated for 15 mins prior to substrate addition measured for 2 hrs
In short: (§2)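 Protease panel screen: enzyme and test inhibitor preincubated 15 min in the enzyme's reaction buffer, then substrate added. Reaction followed for 2 h, and activity was taken from the initial linear portion of the progress-curve slope. Enzyme, substrate, buffer and detection conditions for each target are given only in the paper's supporting table.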

[3] = target: Kallikrein-1 (Homo sapiens) (UniProt P06870); assay: Inhibition of Kallikrein-1 (unknown origin) using Z-GPR-AMC substrate assessed as residual activity at 10 uM incubated for 15 mins prior to substrate addition measured for 2 hrs; in short: as §2
Hepacivirus hominis = assay: Inhibition of Hepatitis C virus NS3/4A protease using Anaspec EnzoLyte substrate assessed as residual activity at 10 uM incubated for 15 mins prior to substrate addition measured for 2 hrs; in short: as §2
[4] = target: Coagulation factor X (Homo sapiens) (UniProt P00742); assay: Inhibition of Factor-10a (unknown origin) using CH3SO2-D-CHA-Gly-Arg-AMC-AcOH substrate assessed as residual activity at 10 uM incubated for 15 mins prior to substrate addition measured for 2 hrs; in short: as §2
Chymase (Homo sapiens) = Chymase (Homo sapiens) (UniProt P23946); assay: Inhibition of Chymase (unknown origin) using Suc-AAPF-AMC substrate assessed as residual activity at 10 uM incubated for 15 mins prior to substrate addition measured for 2 hrs; in short: as §2
[5] = target: Cathepsin G (Homo sapiens) (UniProt P08311); assay: Inhibition of Cathepsin G (unknown origin) using Suc-AAPF-AMC substrate assessed as residual activity at 10 uM incubated for 15 mins prior to substrate addition measured for 2 hrs; in short: as §2
[6] = target: Dipeptidyl peptidase 8 (Homo sapiens) (UniProt Q6V1X1); assay: Inhibition of DPP8 (unknown origin) using H-GP-AMC substrate assessed as residual activity at 10 uM incubated for 15 mins prior to substrate addition measured for 2 hrs; in short: as §2
Homo sapiens = organism: Homo sapiens; assay: Inhibition of human pancreatic chymotrypsin assessed as proteolysis using N-succinyl-Ala-Ala-Pro-Phe-p-nitroanilide substrate incubated at 10 uM for 30 mins prior to substrate addition; parameters: scale not given: the % may be the effect or the level left
In short: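 Pancreatic chymotrypsin, bovine at 100 μg/mL or human at 50 μg/mL; reaction buffer, enzyme and inhibitor (DMSO) incubated 30 min at room temperature, then substrate added (bovine: N-succinyl-Gly-Gly-Phe-pNA; human: N-succinyl-Ala-Ala-Pro-Phe-pNA). Absorbance read at 405 nm; activity from reaction slope relative to solvent control.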

Kallikrein-12 = Kallikrein-12 (Homo sapiens, UniProt Q9UKR0); assay: Inhibition of Kallikrein-12 (unknown origin) using VPR-AMC substrate incubated for 15 mins prior to substrate addition measured for 2 hrs; in short: as §2
Kallikrein-5 = Kallikrein-5 (Homo sapiens, UniProt Q9Y337); assay: Inhibition of Kallikrein-5 (unknown origin) using Z-VVR-AMC substrate incubated for 15 mins prior to substrate addition measured for 2 hrs; in short: as §2
[7] = target: Cathepsin D (Homo sapiens) (UniProt P07339); assay: Inhibition of Cathepsin D (unknown origin) using MCA-KPILFFRLK(Dnp)-D-R-NH2 substrate assessed as residual activity at 10 uM incubated for 15 mins prior to substrate addition measured for 2 hrs; in short: as §2
[8] = target: Disintegrin and metalloproteinase domain-containing protein 17 (Homo sapiens) (UniProt P78536); assay: Inhibition of TACE (unknown origin) using MCA-PLAQAV-Dpa-RSSSR-NH2 substrate assessed as residual activity at 10 uM incubated for 15 mins prior to substrate addition measured for 2 hrs; in short: as §1
[9] = target: Disintegrin and metalloproteinase domain-containing protein 9 (Homo sapiens) (UniProt Q13443); assay: Inhibition of ADAM9 (unknown origin) using MCA-PLAQAV-Dpa-RSSSR-[…] substrate assessed as residual activity at 10 uM incubated for 15 mins prior to substrate addition measured for 2 hrs; in short: as §2
[10] = target: Matrix metalloproteinase-14 (Homo sapiens) (UniProt P50281); assay: Inhibition of MMP14 (unknown origin) using (5-FAM/QXLTM) FRET peptide substrate assessed as residual activity at 10 uM incubated for 15 mins prior to substrate addition measured for 2 hrs; in short: as §2
[11] = target: Matrix metalloproteinase-9 (Homo sapiens) (UniProt P14780); assay: Inhibition of MMP9 (unknown origin) using (5-FAM/QXLTM) FRET peptide substrate assessed as residual activity at 10 uM incubated for 15 mins prior to substrate addition measured for 2 hrs; in short: as §1
[12] = target: Neutrophil collagenase (Homo sapiens) (UniProt P22894); assay: Inhibition of MMP8 (unknown origin) using (5-FAM/QXLTM) FRET peptide substrate assessed as residual activity at 10 uM incubated for 15 mins prior to substrate addition measured for 2 hrs; in short: as §1
[13] = target: Interstitial collagenase (Homo sapiens) (UniProt P03956); assay: Inhibition of MMP1 (unknown origin) using (5-FAM/QXLTM) FRET peptide substrate assessed as residual activity at 10 uM incubated for 15 mins prior to substrate addition measured for 2 hrs; in short: as §2
[14] = target: Cathepsin Z (Homo sapiens) (UniProt Q9UBR2); assay: Inhibition of Cathepsin X/Z (unknown origin) using MCA-RPPGFSAFK(Dnp) substrate assessed as residual activity at 10 uM incubated for 15 mins prior to substrate addition measured for 2 hrs; in short: as §2
[15] = target: Cathepsin L2 (Homo sapiens) (UniProt O60911); assay: Inhibition of Cathepsin V (unknown origin) using Z-FR-AMC substrate assessed as residual activity at 10 uM incubated for 15 mins prior to substrate addition measured for 2 hrs; in short: as §2
[16] = target: T1, Neutrophil elastase (Homo sapiens) (UniProt P08246); conditions: BEAS2B, 10 uM
T1 sequence (whole entry): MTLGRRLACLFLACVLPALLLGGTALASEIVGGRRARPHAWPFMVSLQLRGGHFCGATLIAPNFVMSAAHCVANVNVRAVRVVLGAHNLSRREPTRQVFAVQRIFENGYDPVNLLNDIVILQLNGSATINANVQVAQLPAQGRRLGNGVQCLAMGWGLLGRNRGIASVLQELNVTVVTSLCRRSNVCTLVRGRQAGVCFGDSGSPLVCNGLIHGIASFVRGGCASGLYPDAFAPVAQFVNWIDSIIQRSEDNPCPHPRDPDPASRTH

[17] = target: T1, Neutrophil elastase (Homo sapiens); conditions: BEAS2B, 100 uM
[18] = target: Tryptase beta-2 (Homo sapiens) (UniProt P20231); assay: Inhibition of Tryptase beta2 (unknown origin) using Z-GPR-AMC substrate assessed as residual activity at 10 uM incubated for 15 mins prior to substrate addition measured for 2 hrs
Tryptase beta-2 (Homo sapiens), sequence (P20231 whole entry, looked up): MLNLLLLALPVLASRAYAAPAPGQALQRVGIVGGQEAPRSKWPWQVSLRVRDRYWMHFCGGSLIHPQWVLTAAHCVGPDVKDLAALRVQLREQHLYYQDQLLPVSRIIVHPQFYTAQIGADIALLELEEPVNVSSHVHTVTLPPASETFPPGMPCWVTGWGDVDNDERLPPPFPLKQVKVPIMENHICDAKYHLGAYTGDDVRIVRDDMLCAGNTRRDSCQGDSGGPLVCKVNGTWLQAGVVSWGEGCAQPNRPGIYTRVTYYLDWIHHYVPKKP

Chymase (Homo sapiens), sequence (P23946 whole entry): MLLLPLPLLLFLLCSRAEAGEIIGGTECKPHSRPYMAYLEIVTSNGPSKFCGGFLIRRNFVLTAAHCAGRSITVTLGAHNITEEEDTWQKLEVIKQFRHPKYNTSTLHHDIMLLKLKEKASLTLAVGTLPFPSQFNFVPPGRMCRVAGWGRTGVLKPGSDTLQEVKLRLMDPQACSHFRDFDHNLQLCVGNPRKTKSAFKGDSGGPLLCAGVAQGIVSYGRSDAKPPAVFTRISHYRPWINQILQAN
Disintegrin and metalloproteinase domain-containing protein 17 (Homo sapiens), sequence (P78536 whole entry, the tested form may be a part): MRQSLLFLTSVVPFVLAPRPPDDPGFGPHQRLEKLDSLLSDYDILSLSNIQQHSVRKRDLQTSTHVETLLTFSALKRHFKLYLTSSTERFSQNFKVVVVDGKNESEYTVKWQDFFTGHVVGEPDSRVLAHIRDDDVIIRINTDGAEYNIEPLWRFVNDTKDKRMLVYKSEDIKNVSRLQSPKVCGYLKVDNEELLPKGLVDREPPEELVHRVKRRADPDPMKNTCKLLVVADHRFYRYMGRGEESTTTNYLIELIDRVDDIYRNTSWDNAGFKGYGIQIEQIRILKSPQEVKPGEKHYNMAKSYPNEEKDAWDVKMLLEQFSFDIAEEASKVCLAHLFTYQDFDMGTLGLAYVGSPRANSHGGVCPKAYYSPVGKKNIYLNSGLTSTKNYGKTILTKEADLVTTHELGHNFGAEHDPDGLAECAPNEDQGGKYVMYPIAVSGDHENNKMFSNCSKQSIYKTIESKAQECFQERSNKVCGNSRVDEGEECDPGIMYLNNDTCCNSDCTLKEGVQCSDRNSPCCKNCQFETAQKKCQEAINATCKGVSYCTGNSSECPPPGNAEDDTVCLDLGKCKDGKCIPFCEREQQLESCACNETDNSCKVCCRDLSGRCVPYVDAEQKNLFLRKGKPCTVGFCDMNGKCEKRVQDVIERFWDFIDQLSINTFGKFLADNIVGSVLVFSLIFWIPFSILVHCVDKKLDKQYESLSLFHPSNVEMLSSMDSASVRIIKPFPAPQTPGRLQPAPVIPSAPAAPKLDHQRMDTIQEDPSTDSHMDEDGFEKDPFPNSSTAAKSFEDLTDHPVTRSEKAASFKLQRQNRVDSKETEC
Cathepsin G (Homo sapiens), sequence (P08311 whole entry): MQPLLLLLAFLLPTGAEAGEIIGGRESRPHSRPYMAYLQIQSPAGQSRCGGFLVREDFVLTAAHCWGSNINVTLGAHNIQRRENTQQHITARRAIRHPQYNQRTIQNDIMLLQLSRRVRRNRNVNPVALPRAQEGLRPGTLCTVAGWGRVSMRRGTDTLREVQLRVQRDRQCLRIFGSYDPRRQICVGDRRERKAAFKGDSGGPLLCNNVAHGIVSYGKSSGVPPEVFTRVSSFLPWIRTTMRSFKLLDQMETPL
Disintegrin and metalloproteinase domain-containing protein 9 (Homo sapiens), sequence (Q13443 whole entry, the tested form may be a part): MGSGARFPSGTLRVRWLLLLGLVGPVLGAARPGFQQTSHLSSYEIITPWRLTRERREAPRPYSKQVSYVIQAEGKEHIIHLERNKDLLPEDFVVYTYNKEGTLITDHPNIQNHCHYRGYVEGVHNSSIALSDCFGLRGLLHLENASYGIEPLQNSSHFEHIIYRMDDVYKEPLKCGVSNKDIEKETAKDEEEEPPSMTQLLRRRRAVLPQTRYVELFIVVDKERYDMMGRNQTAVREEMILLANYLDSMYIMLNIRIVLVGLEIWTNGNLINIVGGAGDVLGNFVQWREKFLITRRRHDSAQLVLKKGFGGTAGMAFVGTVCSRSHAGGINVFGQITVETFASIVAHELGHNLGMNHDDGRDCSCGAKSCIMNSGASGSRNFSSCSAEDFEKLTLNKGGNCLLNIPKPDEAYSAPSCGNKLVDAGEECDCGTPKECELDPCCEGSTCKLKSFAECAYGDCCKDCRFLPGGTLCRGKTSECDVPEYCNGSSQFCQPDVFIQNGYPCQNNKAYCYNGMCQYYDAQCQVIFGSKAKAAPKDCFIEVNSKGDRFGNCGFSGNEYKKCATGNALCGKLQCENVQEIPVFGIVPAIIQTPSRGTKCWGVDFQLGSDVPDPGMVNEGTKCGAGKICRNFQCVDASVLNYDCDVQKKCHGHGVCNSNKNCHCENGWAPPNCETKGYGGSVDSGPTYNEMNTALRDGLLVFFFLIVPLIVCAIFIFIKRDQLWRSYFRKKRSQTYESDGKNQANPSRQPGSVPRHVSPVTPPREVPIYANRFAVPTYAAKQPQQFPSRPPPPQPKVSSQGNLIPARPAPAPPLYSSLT
Kallikrein-13 (Homo sapiens), sequence (Q9UKR3 whole entry): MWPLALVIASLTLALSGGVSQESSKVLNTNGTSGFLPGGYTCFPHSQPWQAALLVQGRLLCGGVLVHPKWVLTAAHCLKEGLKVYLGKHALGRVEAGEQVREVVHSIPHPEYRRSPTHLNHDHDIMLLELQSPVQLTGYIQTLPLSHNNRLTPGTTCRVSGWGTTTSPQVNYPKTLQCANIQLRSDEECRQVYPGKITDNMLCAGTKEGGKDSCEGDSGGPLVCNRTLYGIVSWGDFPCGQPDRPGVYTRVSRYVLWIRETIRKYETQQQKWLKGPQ
Cathepsin D (Homo sapiens), sequence (P07339 65-162 limits assumed): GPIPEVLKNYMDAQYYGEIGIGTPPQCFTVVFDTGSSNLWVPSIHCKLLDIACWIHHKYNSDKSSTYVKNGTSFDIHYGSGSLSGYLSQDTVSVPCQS
Cathepsin D (Homo sapiens), sequence (P07339 169-412 limits assumed): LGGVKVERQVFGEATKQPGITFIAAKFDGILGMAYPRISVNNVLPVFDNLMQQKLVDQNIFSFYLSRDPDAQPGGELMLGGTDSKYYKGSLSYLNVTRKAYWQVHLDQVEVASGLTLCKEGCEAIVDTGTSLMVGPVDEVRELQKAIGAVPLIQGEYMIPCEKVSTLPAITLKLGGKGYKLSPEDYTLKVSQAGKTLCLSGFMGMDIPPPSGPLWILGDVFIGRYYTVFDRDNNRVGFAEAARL
Matrix metalloproteinase-9 (Homo sapiens), sequence (P14780 whole entry): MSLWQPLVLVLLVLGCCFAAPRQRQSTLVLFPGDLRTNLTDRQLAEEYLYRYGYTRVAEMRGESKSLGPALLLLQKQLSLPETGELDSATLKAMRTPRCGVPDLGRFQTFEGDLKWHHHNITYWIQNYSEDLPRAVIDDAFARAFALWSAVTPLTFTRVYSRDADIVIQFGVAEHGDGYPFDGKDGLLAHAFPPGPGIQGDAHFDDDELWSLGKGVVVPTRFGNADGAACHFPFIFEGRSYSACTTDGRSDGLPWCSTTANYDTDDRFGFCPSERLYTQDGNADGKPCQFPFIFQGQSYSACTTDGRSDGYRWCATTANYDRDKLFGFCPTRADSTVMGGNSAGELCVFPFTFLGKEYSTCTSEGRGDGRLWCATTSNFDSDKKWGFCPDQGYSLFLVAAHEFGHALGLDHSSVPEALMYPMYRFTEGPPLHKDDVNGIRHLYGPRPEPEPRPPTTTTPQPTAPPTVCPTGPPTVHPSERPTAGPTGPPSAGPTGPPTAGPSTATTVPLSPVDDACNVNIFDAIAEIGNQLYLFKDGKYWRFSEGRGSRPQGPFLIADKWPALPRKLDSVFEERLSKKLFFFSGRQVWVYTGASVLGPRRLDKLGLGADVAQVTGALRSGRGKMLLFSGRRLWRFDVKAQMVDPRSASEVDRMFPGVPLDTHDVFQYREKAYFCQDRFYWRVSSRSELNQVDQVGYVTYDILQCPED
Dipeptidyl peptidase 8 (Homo sapiens), sequence (Q6V1X1 whole entry, looked up): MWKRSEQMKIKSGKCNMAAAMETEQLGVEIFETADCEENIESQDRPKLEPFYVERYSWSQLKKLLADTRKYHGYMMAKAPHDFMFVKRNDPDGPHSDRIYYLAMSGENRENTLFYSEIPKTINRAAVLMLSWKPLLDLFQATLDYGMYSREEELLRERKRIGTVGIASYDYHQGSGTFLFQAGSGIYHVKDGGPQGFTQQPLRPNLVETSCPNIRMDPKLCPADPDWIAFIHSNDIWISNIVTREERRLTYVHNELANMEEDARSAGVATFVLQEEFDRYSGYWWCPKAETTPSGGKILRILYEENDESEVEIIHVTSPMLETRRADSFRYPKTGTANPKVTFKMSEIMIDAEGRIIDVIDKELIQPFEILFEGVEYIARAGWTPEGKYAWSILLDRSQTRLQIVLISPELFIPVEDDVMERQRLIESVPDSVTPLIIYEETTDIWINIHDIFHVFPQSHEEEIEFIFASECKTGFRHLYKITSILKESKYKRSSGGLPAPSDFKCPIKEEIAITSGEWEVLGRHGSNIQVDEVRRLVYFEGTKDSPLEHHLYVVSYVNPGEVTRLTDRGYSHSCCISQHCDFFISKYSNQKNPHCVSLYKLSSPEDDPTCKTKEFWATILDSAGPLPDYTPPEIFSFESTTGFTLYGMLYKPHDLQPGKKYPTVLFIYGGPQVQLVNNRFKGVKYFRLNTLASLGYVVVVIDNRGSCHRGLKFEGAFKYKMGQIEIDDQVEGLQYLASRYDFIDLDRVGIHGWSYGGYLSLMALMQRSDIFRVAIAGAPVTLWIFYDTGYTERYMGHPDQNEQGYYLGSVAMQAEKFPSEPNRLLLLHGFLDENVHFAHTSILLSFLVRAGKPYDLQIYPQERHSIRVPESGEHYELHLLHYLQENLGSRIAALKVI
Kallikrein-12, sequence (Q9UKR0 whole entry): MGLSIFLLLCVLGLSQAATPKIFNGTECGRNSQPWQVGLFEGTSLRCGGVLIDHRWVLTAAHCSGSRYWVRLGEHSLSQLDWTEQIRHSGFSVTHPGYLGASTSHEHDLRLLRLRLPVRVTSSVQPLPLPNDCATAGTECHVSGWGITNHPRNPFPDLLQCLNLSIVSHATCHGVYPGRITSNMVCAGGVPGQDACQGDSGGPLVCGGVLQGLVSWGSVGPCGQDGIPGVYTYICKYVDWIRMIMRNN

Q: C/C=C1\NC(=O)[C@@H](NC(=O)[C@@H](NC(=O)[C@@H](COS(=O)(=O)[O-])OC)C(C)C)[C@@H](C)OC(=O)[C@H]([C@H](C)CC)NC(=O)[C@H](Cc2ccccc2)N(C)C(=O)[C@H](Cc2ccccc2)N2C(=O)[C@H](CC[C@H]2O)NC1=O.[Na+] [Symplostatin 5] was tested. Which Activity [1] did it give?
A: 50%

Q: And the Activity [2]?
A: 100%

Q: What about the Activity [3] of the same compound?
A: 100%

Q: What about the Activity (Hepacivirus hominis) of the same compound?
A: 100%

Q: And the Activity [4]?
A: 100%

Q: What about the Activity (Chymase (Homo sapiens)) of the same compound?
A: 100%

Q: What about the Activity [5] of the same compound?
A: 50%

Q: What about the Activity [6] of the same compound?
A: 100%

Q: And the Activity (Homo sapiens)?
A: 53.4%

Q: And the IC50 (Kallikrein-12)?
A: < 10 µM

Q: What about the IC50 (Kallikrein-5) of the same compound?
A: < 10 µM

Q: And the Activity [7]?
A: 100%

Q: What about the Activity [8] of the same compound?
A: 100%

Q: And the Activity [9]?
A: 100%

Q: And the Activity [10]?
A: 100%

Q: What about the Activity [11] of the same compound?
A: 100%

Q: And the Activity [12]?
A: 100%

Q: And the Activity [13]?
A: 100%

Q: What about the Activity [14] of the same compound?
A: 100%

Q: What about the Activity [15] of the same compound?
A: 100%

Q: And the inhibition [16]?
A: Active

Q: What about the inhibition [17] of the same compound?
A: inactive

Q: And the Activity [18]?
A: 100%
